A number with no mark means an inactive call. Records with an inconclusive call do not appear. Calls of active or inactive are those of the source.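 How the source made its calls, unless noted: active means viability at or below 27.92% in each of two runs, the all-compound median minus 4 SD; inconclusive means no clear call, values can overlap the other calls; inactive means the rest.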
Tests used:
[1] = OD615 S. cerevisiae growth inhibition, permissive medium, pilot counter-assay, permissive growth control for S. cerevisiae lifespan shortening project (AID 705;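 active means growth inhibition above 25% in both replicates, a cutoff set 3 SD above the mean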); conditions: OD615, 24 h, at 10 µM, hits give high values
Summary of the method: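 System: engineered DeaD yeast; Medium: permissive raffinose/galactose medium; Compound dosing: 10 µM single dose, 0.25% DMSO; Incubation: 4 h cell pre-growth, 24 h exposure at 30 °C; Technique: OD at 615 nm; Evaluation: growth inhibition from lowered OD615 after 24 h.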

[2] = Restrictive medium S. cerevisiae growth inhibition, OD615, pilot screen of yeast lifespan reduction project, restrictive growth control (AID 706;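 active means growth inhibition above a set limit, 3 SD over mean compound inhibition, in both replicates, cut at about 43% in these data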;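 further: modified DeaD lifespan yeast strain shifted to restrictive glucose medium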); conditions: OD615, 48 h, at 10 µM, hits give high values
Summary of the method: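 Material: modified S. cerevisiae; buffer or medium: CSMM-D glucose medium; doses: one concentration, 10 µM final, 0.25% DMSO; incubation: 48 h compound exposure at 30 °C; detection: optical density at 615 nm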

[3] = viability gain of MRP-1-high H69AR cells under doxorubicin, pilot screen, MRP-1 activator project, CellTiter-Glo, duplicate (AID 807;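 active means viability increase at or above a cutoff of the median across tested compounds plus 3 SD, cut at about 8.5% in these data, passing the limit was not always enough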;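 further: compound pretreatment 18-22 h then 72 h combined with doxorubicin; 0% = doxorubicin alone and 100% = vehicle without doxorubicin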); conditions: H69AR viability with doxorubicin, CellTiter-Glo luminescence; at 10 µM; hits give high values
[4] = growth suppression of beta-catenin knockout HCT116, pilot screen, human colon tumor cells (AID 823;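 active means cell viability at or below a set limit in both duplicate runs, the limit being the all-compound median minus 4 SD, cut at about 23% in these data, passing the limit was not always enough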;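 further: 0% = wells killed by 20 µM Hyamine and 100% = untreated DMSO cell wells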); conditions: CellTiter-Glo, 60 h, at 10 µM, hits give low values
[5] = growth suppression of PTEN-deleted HCT116, pilot screen, cell-based, HCT116 clonal line, CellTiter-Glo (AID 824); conditions: 60 h, at 10 µM, hits give low values;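 further: 0% = 20 µM Hyamine control and 100% = vehicle cell control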
[6] = inhibitors of the yeast RAM network, pilot screen, dse1pr::URA3 reporter, 5-FOA selection (AID 869;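 active means inhibition over a set limit, the all-compound mean plus 3 SD, in both replicate runs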;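 further: 0% = DMSO wells with no growth and 100% = 10 µM 1-NA-PP1 with full growth; RAM network block rescues cells from 5-FOA so hits raise OD615 growth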); conditions: S. cerevisiae dse1pr::URA3 5-FOA growth, OD615, 2 d; at 10 µM; hits give high values; strain carries analog-sensitive mutant Cbk1 kinase
[7] = RAM signaling pathway blockade in yeast – S. cerevisiae, Pdr1DBD-CYC8 efflux-inhibited sensitized strain, primary screen (AID 1298;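 active means RAM network inhibition above 8.4% in each of two replicates, 3 SD over the compound average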;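 further: 0% = DMSO untreated cells without growth and 100% = 10 µM 1-NA-PP1 full growth; higher means more yeast growth rescued from 5-FOA killing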); conditions: S. cerevisiae cbk1-as DSE1-URA3 strain, 5-FOA growth OD615, 2 d; at 50 µM; hits give high values

Row | SMILES | growth inhibition [1] [%] | growth inhibition [2] [%] | viability increase [3] [%] | viability [4] | viability [5] | inhibition [6] [%] | RAM network inhibition [7] [%]
1 | COc1ccc(N=C2SC(C(=O)O)CC(=O)N2C)cc1 (stereo not drawn) | -5.94 | 7.82 | -0.87 | 98.1% | 101% | 0.35 | 3.61
2 | Cc1cc(C)cc(N(CC(=O)N2CCN(c3ccccc3)CC2)S(=O)(=O)c2c(C)noc2C)c1 | -14.4 | -10.2 | -3.46 | 62.6% | 67.5% | 0.57 | 6.09
3 | COc1cccc(N2C(=O)C3ON(c4ccccc4)C(c4cccs4)C3C2=O)c1 (stereo not drawn) | -13 | 15.5 | -0.83 | 107% | 97.8% | 2.65 | 4.23
4 | Cc1ccc(CCN2CC(C(=O)NCc3cccnc3)CC2=O)cc1 (stereo not drawn) | 6 | 5.13 | -0.64 | 104% | 94.5% | 2.59 | -0.99
5 | CCOC(=O)C1=C(SCC(=O)Nc2ccccc2)NC(=O)C(C#N)C12CCCCC2 (stereo not drawn) | -8.66 | -7.72 | -2.95 | 85.1% | 91.5% | 1.71 | 2.44
6 | Brc1ccc(CSc2nnc(-c3ccccn3)n2Cc2ccco2)cc1 | 2.3 | 28.9 | -3.69 | 15.2% (active) | 15.7% (active) | 2.53 | 7.63
7 | CC(=O)Nc1cccc(N(C)C)c1 | 3.45 | 5.4 | -0.76 | 96.1% | 105% | 1.44 | 1.55
8 | Cc1nn(C(=O)CN2C(=O)c3ccccc3C2=O)c(C)c1Br | -4.13 | 3.1 | -1.05 | 101% | 103% | 0.84 | 4.29
9 | CC(C)NS(=O)(=O)c1ccc(CCC(=O)NCc2ccco2)cc1 | -15.3 | -22.4 | -3.3 | 93.1% | 97% | 1.55 | -0.53
10 | COc1ccc(S(=O)(=O)Cc2ccc(C(=O)NCc3cccnc3)o2)cc1 | -4.57 | -10.1 | -5 | 88.2% | 84% | 1 | 3.45
11 | O=P(O)(CCc1ccncc1)CN1CCCCC1 | -9.59 | -7.67 | 2.46 | 97.3% | 101% | 1.82 | -0.01
12 | CCC(Cc1ccccc1)NC(=O)CN1C(=O)CSc2ncccc21 (stereo not drawn) | -2.26 | -14.6 | -2.81 | 85% | 75.7% | 0.665 | -0.97
13 | COc1ccc(C)cc1Nc1cc(C)nc2ncnn12 | -7.14 | 0.405 | -4.44 | 95.1% | 88.9% | 1.28 | -1.57
14 | O=C(Nc1ccccc1Cl)c1ccc(S(=O)(=O)N2CCOCC2)cc1 | -11.5 | -7.41 | -0.1 | 111% | 99.4% | 0.585 | 2.05
15 | CC(C)C(=O)Nc1ccc(Nc2ccccc2)cc1 | -3.29 | -8.34 | 0.79 | 105% | 104% | 0.87 | 2.52
16 | Cc1ccc(N2CC(c3nc4ccccc4n3C)CC2=O)cc1C (stereo not drawn) | -4.58 | -2.28 | -1.22 | 103% | 105% | 0.94 | 3.07
17 | COc1cc2c(cc1OC)C(c1ccco1)CC(=O)N2 (stereo not drawn) | -6.61 | -1.62 | -2.43 | 101% | 101% | 1.06 | 3.34
18 | O=C(C1CC(=O)N(C2CCCC2)C1)N1CCN(c2ccc(F)cc2)CC1 (stereo not drawn) | -1.42 | 1.6 | 0.11 | 94.3% | 95.2% | 1.39 | 2.53
19 | CCN(CC)S(=O)(=O)c1ccc(C(=O)OCCN2C(=O)CCC2=O)cc1 | -4.98 | 10.3 | 0.48 | 102% | 101% | 0.755 | 4.16
20 | COc1ccc(N(CC(=O)Nc2ccc(C)cn2)S(=O)(=O)c2c(C)nn(C)c2C)cc1 | -17.5 | -9.45 | -1.95 | 97.5% | 96.2% | 0.055 | 5.27
21 | Cn1c(NC(=O)c2ccccc2C(F)(F)F)cc(=O)n(C)c1=O | -16.9 | -8.93 | -2.06 | 95.3% | 90.7% | 0.785 | -1.32
22 | COc1ccc(N2CCN(C(=O)c3ccc(CS(=O)(=O)c4ccc(OC)cc4)o3)CC2)cc1 | -9.34 | -3.61 | -1.85 | 92.1% | 79.2% | 1.83 | 4.78
23 | O=C(O)CCC(=O)c1ccc2c(c1)OCCO2 | -6.04 | 8.29 | -1.32 | 101% | 103% | 1.79 | -1.36
24 | CCOC(=O)C(C(=O)OCC)c1cc(Br)c2noc3c2c1C(=O)c1ccccc1-3 | -15.6 | -3.25 | -8.25 | 1.06% (active) | 1.23% (active) | 1.65 | 1.87
